This passage reports inhibition and Ki results from ChEMBL document CHEMBL4346734, “Modification of the 4-phenylbutyl side chain of potent 3-benzazepine-based GluN2B receptor antagonists” (Bioorg Med Chem, 2019).

Assay [1] has as its target Glutamate receptor ionotropic, NMDA 2B (Homo sapiens) (UniProt Q13224). In words: Displacement of [3H]ifenprodil from human GluN2B expressed in mouse L(tk-) cell membranes at 1 uM incubated for 120 mins by scintillation counting method relative to control. The method, boiled down: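 Competition binding with [³H]ifenprodil on membranes of mouse fibroblast L(tk-) cells stably transfected with dexamethasone-inducible vectors for human GluN1a and human GluN2B; inhibition (%) of radioligand binding recorded at 1 μM test compound.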
Background: In a radioligand displacement assay an active substance lowers the binding of a labelled ligand.

A short description of assay [2]: Displacement of [3H]-(+)-MK-801 from NMDA PCP binding site in pig brain cortex membrane at 1 uM incubated for 120 mins by scintillation counting method relative to control. Format: cell membranes.
The target in assay [3] is Sigma non-opioid intracellular receptor 1 (Cavia porcellus) (UniProt Q60492). In words: Displacement of [3H]-(+)pentazocine from sigma-1 receptor in guinea pig brain membranes after 120 mins by scintillation counting method relative to control. Format: cell membranes. More on the design: concentration or dose not given beside the values.
Sigma non-opioid intracellular receptor 1 (Cavia porcellus), sequence (Q60492 whole entry): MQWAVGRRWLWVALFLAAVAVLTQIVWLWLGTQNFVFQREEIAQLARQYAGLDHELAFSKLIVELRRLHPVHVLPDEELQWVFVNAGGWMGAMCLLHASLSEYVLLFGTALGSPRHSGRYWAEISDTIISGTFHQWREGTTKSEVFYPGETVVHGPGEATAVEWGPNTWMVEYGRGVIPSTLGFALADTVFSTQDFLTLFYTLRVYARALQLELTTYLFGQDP
The target of assay [4] is T1, Sigma intracellular receptor 2 (Rattus norvegicus) (UniProt Q5U3Y7).
T1 sequence (whole entry): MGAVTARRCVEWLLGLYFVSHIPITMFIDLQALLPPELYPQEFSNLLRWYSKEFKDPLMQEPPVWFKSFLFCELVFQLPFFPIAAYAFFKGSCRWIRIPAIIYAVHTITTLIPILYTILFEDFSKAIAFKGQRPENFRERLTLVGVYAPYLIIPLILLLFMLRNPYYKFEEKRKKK
Put plainly: Displacement of [3H]-Di-o-tolylguanidine from sigma-2 receptor in rat liver membranes after 120 mins by scintillation counting method relative to control. More on the design: concentration or dose not given beside the values. Format: cell membranes.

Assay [5] concerns the target Glutamate receptor ionotropic, NMDA 2B (Homo sapiens, UniProt Q05586+Q13224). Put plainly: Displacement of [3H]ifenprodil from human GluN2B expressed in mouse L(tk-) cell membranes co-expressing GluN1a incubated for 120 mins by scintillation counting method.
The target in assay [6] is T2, Sigma non-opioid intracellular receptor 1 (Cavia porcellus, UniProt Q60492). In words: Displacement of [3H]-(+)pentazocine from sigma-1 receptor in guinea pig brain membranes after 120 mins by scintillation counting method. Format: cell membranes.
T2 sequence (Q60492 whole entry): as the sequence (Q60492 whole entry) above
Assay [7] deals with T3, Sigma intracellular receptor 2 (Rattus norvegicus, UniProt Q5U3Y7).
T3 sequence (Q5U3Y7 whole entry): T1 sequence (whole entry)
Put plainly: Displacement of [3H]-Di-o-tolylguanidine from sigma-2 receptor in rat liver membranes after 120 mins by scintillation counting method. Format: cell membranes.

Assay [8] is filed under the species Cavia porcellus. Put plainly: Displacement of [3H]-(+)-MK-801 from NMDA PCP binding site in pig brain cortex membrane at 1 uM incubated for 150 mins by scintillation counting method relative to control. Format: cell membranes.
Assay [9] has as its target T2, Sigma non-opioid intracellular receptor 1. In words: Displacement of [3H]-(+)pentazocine from sigma-1 receptor in guinea pig brain membranes after 180 mins by scintillation counting method. Format: cell membranes.
Assay [10] has as its target T3, Sigma intracellular receptor 2. Put plainly: Displacement of [3H]-Di-o-tolylguanidine from sigma-2 receptor in rat liver membranes after 180 mins by scintillation counting method. It is filed as cell membranes.

Glutamate receptor ionotropic, NMDA 2B (Homo sapiens), sequence (Q13224 27-1484 limits assumed): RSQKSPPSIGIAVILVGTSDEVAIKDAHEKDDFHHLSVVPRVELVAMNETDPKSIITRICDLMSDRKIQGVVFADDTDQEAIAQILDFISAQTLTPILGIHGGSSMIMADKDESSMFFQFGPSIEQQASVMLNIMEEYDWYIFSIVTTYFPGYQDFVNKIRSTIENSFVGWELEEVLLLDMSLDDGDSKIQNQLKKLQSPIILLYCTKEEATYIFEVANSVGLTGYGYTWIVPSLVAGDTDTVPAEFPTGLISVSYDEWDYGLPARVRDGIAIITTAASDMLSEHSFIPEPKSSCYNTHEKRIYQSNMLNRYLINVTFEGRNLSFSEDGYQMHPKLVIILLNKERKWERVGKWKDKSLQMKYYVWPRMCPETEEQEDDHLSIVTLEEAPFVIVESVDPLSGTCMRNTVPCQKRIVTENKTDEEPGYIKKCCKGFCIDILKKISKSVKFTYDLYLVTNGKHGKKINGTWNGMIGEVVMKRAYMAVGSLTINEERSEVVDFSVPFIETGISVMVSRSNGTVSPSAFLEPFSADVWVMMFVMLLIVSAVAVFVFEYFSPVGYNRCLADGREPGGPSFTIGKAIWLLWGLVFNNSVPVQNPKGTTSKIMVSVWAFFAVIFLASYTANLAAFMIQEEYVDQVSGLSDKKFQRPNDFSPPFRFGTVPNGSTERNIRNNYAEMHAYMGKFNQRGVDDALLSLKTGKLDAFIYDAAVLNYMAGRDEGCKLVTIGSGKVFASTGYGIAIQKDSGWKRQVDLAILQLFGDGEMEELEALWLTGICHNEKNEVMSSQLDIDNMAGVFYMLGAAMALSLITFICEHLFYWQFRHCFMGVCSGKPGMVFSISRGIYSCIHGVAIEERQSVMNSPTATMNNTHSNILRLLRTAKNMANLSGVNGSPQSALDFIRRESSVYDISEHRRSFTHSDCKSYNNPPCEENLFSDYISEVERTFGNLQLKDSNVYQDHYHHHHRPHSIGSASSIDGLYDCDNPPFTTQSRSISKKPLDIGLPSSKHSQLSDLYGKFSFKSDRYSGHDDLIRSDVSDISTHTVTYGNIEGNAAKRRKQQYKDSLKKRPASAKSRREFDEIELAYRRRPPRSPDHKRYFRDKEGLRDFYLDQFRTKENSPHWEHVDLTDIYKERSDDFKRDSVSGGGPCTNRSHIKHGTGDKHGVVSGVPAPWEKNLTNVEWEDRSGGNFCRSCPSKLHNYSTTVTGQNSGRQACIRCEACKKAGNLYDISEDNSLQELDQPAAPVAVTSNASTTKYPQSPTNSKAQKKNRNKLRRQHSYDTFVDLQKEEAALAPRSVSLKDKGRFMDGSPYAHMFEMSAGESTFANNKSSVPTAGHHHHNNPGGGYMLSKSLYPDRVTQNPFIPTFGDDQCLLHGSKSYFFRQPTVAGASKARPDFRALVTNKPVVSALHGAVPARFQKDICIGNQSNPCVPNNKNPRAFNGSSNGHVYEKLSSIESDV
Glutamate receptor ionotropic, NMDA 2B, sequence (Q13224 whole entry, one chain of several): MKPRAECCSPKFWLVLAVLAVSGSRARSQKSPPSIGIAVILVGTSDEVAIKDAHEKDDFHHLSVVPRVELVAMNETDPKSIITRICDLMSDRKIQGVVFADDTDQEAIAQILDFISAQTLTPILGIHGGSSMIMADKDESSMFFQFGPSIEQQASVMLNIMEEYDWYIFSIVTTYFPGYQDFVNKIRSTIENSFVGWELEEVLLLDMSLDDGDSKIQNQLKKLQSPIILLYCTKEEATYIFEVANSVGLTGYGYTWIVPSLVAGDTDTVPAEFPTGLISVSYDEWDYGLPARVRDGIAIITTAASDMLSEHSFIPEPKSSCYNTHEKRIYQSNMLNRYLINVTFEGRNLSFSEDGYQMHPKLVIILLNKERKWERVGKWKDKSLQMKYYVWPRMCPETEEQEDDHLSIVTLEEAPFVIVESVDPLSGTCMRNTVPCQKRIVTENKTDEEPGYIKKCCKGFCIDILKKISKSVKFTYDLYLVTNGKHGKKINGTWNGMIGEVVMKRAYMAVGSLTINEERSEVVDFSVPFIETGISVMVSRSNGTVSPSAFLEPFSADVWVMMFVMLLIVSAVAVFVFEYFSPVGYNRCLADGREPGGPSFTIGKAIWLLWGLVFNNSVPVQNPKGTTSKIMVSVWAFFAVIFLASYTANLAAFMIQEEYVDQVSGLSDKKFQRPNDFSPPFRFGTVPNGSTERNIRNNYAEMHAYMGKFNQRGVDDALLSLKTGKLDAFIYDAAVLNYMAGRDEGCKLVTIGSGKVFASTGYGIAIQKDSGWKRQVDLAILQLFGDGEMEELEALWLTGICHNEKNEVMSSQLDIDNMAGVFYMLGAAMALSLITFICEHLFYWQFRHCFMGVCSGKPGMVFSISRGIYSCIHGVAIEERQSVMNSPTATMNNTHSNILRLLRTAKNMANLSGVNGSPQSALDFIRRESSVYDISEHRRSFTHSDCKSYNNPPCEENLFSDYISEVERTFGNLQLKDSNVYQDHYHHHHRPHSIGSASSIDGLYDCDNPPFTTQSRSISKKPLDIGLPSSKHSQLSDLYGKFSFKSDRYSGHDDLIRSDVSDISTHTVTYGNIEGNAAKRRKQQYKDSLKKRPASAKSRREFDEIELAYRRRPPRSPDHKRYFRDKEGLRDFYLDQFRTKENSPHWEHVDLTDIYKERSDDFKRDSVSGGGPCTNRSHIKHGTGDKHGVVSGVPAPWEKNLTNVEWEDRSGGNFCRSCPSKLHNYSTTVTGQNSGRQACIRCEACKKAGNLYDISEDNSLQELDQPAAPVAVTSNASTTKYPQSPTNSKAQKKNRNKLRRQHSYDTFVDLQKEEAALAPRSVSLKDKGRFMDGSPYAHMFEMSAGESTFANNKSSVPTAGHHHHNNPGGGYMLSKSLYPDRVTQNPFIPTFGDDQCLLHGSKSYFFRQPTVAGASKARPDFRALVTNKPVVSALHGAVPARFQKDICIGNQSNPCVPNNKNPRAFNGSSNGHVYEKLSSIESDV

Usually inhibition stands for how much of the control response was suppressed. With `COc1ccc2c(c1)CCN(CCC#Cc1cccc(OCCF)c1)CC2O` (centres undefined), the inhibition in [1] worked out at 3%; in assay [2] it was 0%; in assay [3] it was 9%; in [4], 23%.

For `COc1ccc2c(c1)CCN(CCC#Cc1nccs1)CC2O` (centres undefined), the inhibition in assay [1], in assay [2], in assay [3] and in assay [4] was 0% throughout.

As a reminder, the Ki is the dissociation constant of the complex between target and ligand, obtained from inhibition or displacement. Take `COc1ccc2c(c1)CCN(CCCC#Cc1ccccc1)CC2O` (centres undefined): the Ki in assay [5] worked out at 460 nM; in [6], 164 nM; in [7], 878 nM. In assay [2], the inhibition amounted to 9%.

In the case of `COc1ccc2c(c1)CCN(CCCCc1cn(CCF)nn1)CC2O` (centres undefined), the inhibition in [1] worked out at 0%; in [2], 0%; in [3], 28%; in [4], 0%.

Turning to `COc1ccc2c(c1)CCN(CCCCc1cccnc1)CC2O` (centres undefined), the Ki in assay [6] was found to be 274 nM; in assay [7], 397 nM. For the same compound, the inhibition in assay [1] and in assay [2] was 0% in each case.

Regarding `COc1ccc2c(c1)CCN(CCC#Cc1ccccc1OCCF)CC2O` (centres undefined), the inhibition was determined as 4% in assay [1], 4% in [2], 31% in assay [3] and 22% in assay [4].

As for `COc1ccc2c(c1)CCN(CCC#Cc1ccc(OCCF)cc1)CC2O` (centres undefined), the inhibition constant Ki in assay [6] turned out to be 701 nM. The inhibition worked out at 3% in assay [1], 0% in assay [2] and 12% in assay [4].

Take `COc1ccc2c(c1)CCN(CCCCc1ccccc1OCCF)CC2O` (centres undefined): the Ki is 715 nM in assay [6] and 593 nM in assay [7]. Also, the inhibition in assay [1] worked out at 19%; in [2], 0%.

`COc1ccc2c(c1)CCN(CCC#Cc1ccccc1)CC2O` (centres undefined) showed an inhibition constant Ki in assay [6] of 565 nM. Also, the inhibition in [1] was determined as 18%; in assay [2] it was 15%; in assay [4], 15%.

As for `OC1CN(CCC#Cc2ccc(OCCF)cc2)CCc2cc(OCc3ccccc3)ccc21` (centres undefined), the inhibition is 0% in assay [1], 0% in [2], 0% in assay [3] and 12% in assay [4].

As to `COc1ccc2c(c1)CCN(CCCCc1ccccc1)CC2O` (centres undefined), the inhibition in assay [8] came to 25%. Also, the inhibition constant Ki in assay [9] came to 211 nM; in [10] it was 96 nM.

Regarding `Oc1ccc2c(c1)CCN(CCCCc1ccc(OCCF)cc1)CC2O` (centres undefined), the inhibition constant Ki turned out to be 193 nM in [5], 705 nM in [6] and 79 nM in assay [7]. Further, the inhibition in assay [2] is 0%.

On to `COc1ccc2c(c1)CCN(CCC#Cc1cccnc1)CC2O` (centres undefined), for which the inhibition in assay [1] turned out to be 1%; in assay [2], 0%; in assay [3] it was 5%; in [4], 9%.

With `COc1ccc2c(c1)CCN(CCCCc1cccs1)CC2O` (centres undefined), the Ki was 340 nM in [6] and 562 nM in assay [7]. Also, the inhibition came out at 20% in assay [1] and 0% in [2].

For the compound `COc1ccc2c(c1)CCN(CCC#Cc1cccs1)CC2O` (centres undefined), the inhibition in assay [1] worked out at 13%; in [2], 0%; in [3], 21%; in [4], 20%.
